Experimental data reported in publication PMC8586590 (Bioactive Materials, 2021).

How the values were obtained:
[1] = tested on: HepG2 3D multicellular spheroids; experiment: Multicellular spheroid; format: cell-based; details: HepG2 MCSs, 100 μM, medium replaced every two days, 7 days, N=3
Procedure, shortened: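 HepG2 3D spheroids held in 100 μM formulation, with medium replaced every two days; drug-free medium served as control. Spheroid volume calculated as V = 4/3πr³ from the radius and expressed relative to each spheroid's day-0 volume. Mean ± SD, N = 3.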

[2] = format: in vivo, Balb/c nude mice; details: i.v., 3 mg/kg HCPT-equivalent
Procedure, shortened: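 Normal Balb/c nude mice (4–6 weeks, 16–19 g), six groups of five including saline, treated three times. Eye blood taken on days 1 and 5 after the third dose. For haematology, 300 μL into heparinised tubes; for biochemistry, 500 μL, centrifuged at 2500×g for 15 min and the supernatant used. Xenograft mice: body weight every three days and H&E of major organs at study end.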

HepG2 cells = experiment: Cell inhibition, MTT assay; format: cell-based; details: Homo sapiens, HepG2, 48 h
HepG2-luci cells = experiment: Lung metastasis model; format: in vivo, Balb/c nude mice; details: after 30 days, i.v., 3 mg/kg HCPT equivalent, four injections, N=5
Procedure, shortened: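 Balb/c nude mice (4–6 weeks, 20 ± 2 g) received 1 × 10⁶ HepG2-luci cells in 200 μL serum-free DMEM via the tail vein. Six days later (day 0) they were randomised into six groups of five and dosed i.v. at 3 mg/kg HCPT-equivalent on days 0, 3, 6 and 9. Study ended at day 30: lungs fixed in Bouin's for 24 h and photographed, then formalin-fixed paraffin sections stained with H&E.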

IC50 (HepG2 cells): 840 nM
Compound: CC[C@@]1(O)C(=O)OCc2c1cc1n(c2=O)Cc2cc3cc(O)ccc3nc2-1 [HCPT, 10-hydroxycamptothecin]
MCS volume relative to initial volume [1]: stable volume
blood parameters RBC, WBC, HGB, PLT (hematotoxicity) ([2]; three times, N=5): deteriorated
body weight during treatment ([2]; tumor-bearing mice): obvious weight loss
bioluminescence signal of HepG2-luci cells in the lung (HepG2-luci cells): the strongest
